From the RNAGym collection of RNA variant scans (doi:10.1126/science.aae0568)
Variants at the floor of the assay were thinned out.

B1: tRNA (parent)
chain: GUUCCGUUGGCGUAAUGGUAACGCGUCUCCCUCCUAAGGAGAAGACUGCGGGUUCGAGUCCCGUACGGAACG

Variants of: B1
Experiment: yeast fitness relative to wild type (ratio to wild type); higher = fitter; tRNA-Arg(CCU), competitive growth, 37 C, YPD
Summary of the method: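 The tRNA-Arg(CCU) gene variants were made by chemical synthesis with a 3% per-site mutation rate at 69 sites and inserted at the native genomic locus of Saccharomyces cerevisiae. After pooling, the strains were competed in YPD at 37°C for 24 hours in six parallel replicates. Gene amplicons from the start population and each end population were read by 100-nucleotide paired-end sequencing, and Darwinian fitness relative to wild type was taken from genotype frequency changes. Genotypes needed ≥ 100 starting reads, and estimates < 0.5 were set to 0.5.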
With GUUCCGUUGGGGUAAGGGUAACGCGUCUCCCUCCUAACGAGAAGACUGCGGGUUCGAGUCCCGUACGGAACG the yeast fitness was 0.577.
GUUCCGUUGGCGUAAUGGUAACGCGUCUCCCUCCUAAGGAGAAGAAUGCGGGUUUGAGUCCCGUACGGAACG showed a yeast fitness of 0.758.
For GUUCCGUUGGCGUAACGGUAACGGGUCUCCCUCCUAAGGAGAAGACUGCGGGUUCGAGUCCCGUACGGAACG, the yeast fitness was 0.64.
In the case of GUUCCGUUGGCGUAAUGGUAACGCGUCUCCCUCCUAAGCAGAAGACUGCGGGUUCGAGUCCGGUACGGAACG, the yeast fitness is reported as 0.607.
Variant GUUCCGUUGGCGUAAUGGUAACGCGUAUCCCUCCUAAGGAGAAGACUGCGGGUUCGAGUCCCGUGCGGAACG has a yeast fitness of 1.02.
GUUCCGUUGGUGUAAUGGUAACGCGUCUCCCUCGUAAGGAGAAGACGGCGGGUUCGAGUCCCGUACGGAACG showed a yeast fitness of at most 0.5.
For GUUCCGUUGGCGUAAUGGUAACGCGUCUCGCUCCUAAGGAGAAGACUGCGGCUUCGAGUCCCGUACAGAACG, the yeast fitness was at most 0.5.
With GUUCCGUUGGCGUAAUGGUAACGCGUCUCCCUCCUAAGGAGCAGACUGCGGGUUCGAGUCCCGCACGGAUCG the yeast fitness was 1.12.
GCUCCGUUGGCGUAAUGGUAACGCGUCUUCCUCUUAAGGAGAAGACUGCGGGUUCGCGUCCCGCACGGAACG showed a yeast fitness of at most 0.5.
GCUCCGUUGGCGUAAUGGUAACGCGUCUCCCUCCUAAGGAGAAGACUGCGGGUUCGAGUCACGUACGGAACG gave a yeast fitness of 0.783.
GUUCGGUUGGCGUAUUGGUAACGCGUCUGCCUCCUAAGGAGAAGACUGCGGGUUCGAGGCCCGUACGGAACG gave a yeast fitness of at most 0.5.
For GUUCCGUUGGCGUCAUGGUACCGCGUCUCCCUCCUAAGAAGAAGACUGGGGGUUCGAGUCCCGUACGGAACG, the yeast fitness was at most 0.5.
With GUUCCGUUAGCGCAAUGGCAACGCGUCUCCCUCCUAAGGAGAAGACUGCGGGUUCGAGUCCCGUACGGAACG the yeast fitness was 0.907.
Variant GUUCCGUUGGGGUAAUGGUAACGCGUCUCCCUCCUAAGGAGAAGACUGCGGGUUCGAGUCCCGUACGGUACG has a yeast fitness of 0.608.
Work on GUUCCGUUGGCGUAAUGGUUACGCGUCUCCCUCCUAAGGAGAAGAUUGCGGGUUCGAGUCCCGUACGGAUCG yielded a yeast fitness of 0.79.
With GUUCCGUUGGCGUAAUGGUAACGCGUCUCCCUCCUAAGGAGAAGACUGCGGGUUCGGGUCCCGUACAGAUCG the yeast fitness was at most 0.5.
GUUCCGUUGGCGUAAUGGUAACGGGUCUCCCUCCUAAGGAGAAGACUGCGGGUUCGUGUCCCGUACGGCACG showed a yeast fitness of at most 0.5.
GUUCCGUUGGGGUAAUGGUAACGCGUCUCCCUCCUAAGGAGAAGACUGCGGGUUCGAGUCCCGUAUGGCACG showed a yeast fitness of at most 0.5.
Variant GUUCAGUUGGCGUAAUGGUAACGCGUCUCCCUCAUAAGGAGACGCUUGCGGGUUCGAGUCCCGUACGGAACG has a yeast fitness of 0.593.
In the case of GUUCCGUUGGCGUAAUGGUAACGCGUCUCCCUCCUAAGGAGAAGACUGCGGGUUCGAGUGCCGUACGGUUCG, the yeast fitness is reported as 0.545.
For GUUCCGUUGCCGUAAUGGUAACGCGUCUCCCUACUAAGGAGAAGACUACGGGUUCGAAUCCCGUACGGAACG, the yeast fitness was at most 0.5.
GUUCGGUUGGCGUAAAGGUAACGCGUCUCCCUCCUAAGGAGAAGACUACGGGUCCGAGUCCCGUACGGAACG gave a yeast fitness of 0.701.
Work on GUUCCGUUGGCGUAAUGGUAACGUGUCUCCCUCCUAAGGAGAAGACUGUGGGUGCGAGUCCCGUACAGAACG yielded a yeast fitness of at most 0.5.
In the case of GUUCCGUUGGCGUAAUGGUAACGCGUCUCCCUCCUAAGCAGAAGACUGCGGGUUCGAGUCCCAUACGGAACG, the yeast fitness is reported as 0.7.
With GUUCCAUUCGCGUAAUGGUAACGCGUCUCCCUCCUAAGGAGAACACUGCGGGUUCGAGUCCCGUACAGAACG the yeast fitness was 0.649.
With GUUCCGUUGGCGUAAUAGUAAUGCGUCUCCCUCCUAAGGAGAAGGUUGCGGGUUCGAGUCCCGUACGGAACG the yeast fitness was 0.538.
In the case of GUUCCGUUGGCGUAAUGGUAACGCGUCUCCCUCCUAAGUAGAAGACUGCGGGUUCGAGUCCCGUAUGGAACG, the yeast fitness is reported as 0.854.
Variant GUUCCGUUGGCGUAAUGGUAGCGCGUCUCCCUCCUAAGGAGAAGACUGCGGGUUCGAGGCCCGCUCGGAACG has a yeast fitness of 0.586.
With GUUGCGUUGGUGUAAUGGUAACGCGUCUCCCUCCUGAGGAGAAGACUGCGGGUUCGAGUCCCGUACGGAACG the yeast fitness was 0.57.
In the case of GUUCCGUUGGCGUAAUGGUAACGCGUAUCCCUCCUAAGGAGAAGAUUGCGGGUUCGAGUCCCGUACGGAACG, the yeast fitness is reported as 1.05.
For GUUCCGUUGGCGUAAUGGUAACGCGUCUCUCUCCUAAGGAGACGACUGCGGAUUCGAGUCCCGUAUGGAACG, the yeast fitness was at most 0.5.
GUUCGGUUGGCGUAAUGGUAACGCGCCUCCCUCCUAAGGAGAAAACUGCGGGUUCGAGUCCCGUACGGAACG gave a yeast fitness of 0.529.
In the case of GUUCCGUUGGCAUAUUGGUAACGCGUCUCCCUCCUAAGGAGAAGACUGCGAGUUCGAGUCCCGUUCGGAACG, the yeast fitness is reported as at most 0.5.
With GUUCCGUUGGCGUAAUGGUAACGCGUCUCCCUCGUAAGGACAAGACUGCGGGUUCGAGUACCGUACGGAACG the yeast fitness was 0.607.
With GUUCCGUUGCCGUAAUGGUAACGCGUCUACCUCCUAAGGAGAAGACUGCGGGUUCGAGUCCCGUACGCAACG the yeast fitness was at most 0.5.
For GUUCCGUUGGCGUAAUGGUAACGCGGCUCCCUCCUAAGGAGAAGGUUGCAGGGUCGAGUCCCGUAUGGUACG, the yeast fitness was at most 0.5.
GUUCCCUUGGCGUAAUGGUAACGCGUAUCCCUCCUAAGGAGCAGACUGCGGAUUCAAGUCCCCUACGGAACG showed a yeast fitness of at most 0.5.
